{"source": "ChEMBL document CHEMBL1151719", "about": "“Discovery of a \"true\" aspirin prodrug” (J Med Chem, 2008)", "key": {"[1]": {"experiment": "Stability in 10% human plasma assessed as half life of hydrolysis at pH 7.4", "type": "ADME, cell-free", "procedure,_shortened": "(§1)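 Pooled plasma or serum from centrifuged citrated human venous blood, diluted with pH 7.4 phosphate buffer (whole blood undiluted), preheated to 37 ± 0.5 °C. Ester added from acetonitrile at 5 × 10^-5 M. Aliquots were quenched in 2% ZnSO4 in MeCN/H2O (1:1), centrifuged, and analysed by gradient C18 HPLC (230 nm) until the parent was consumed. Fit to first-order decay; triplicate.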"}, "Platelet [2]": {"test_system": "Platelet", "experiment": "Inhibition of arachidonic acid-induced platelet aggregation in whole blood at 100 uM", "type": "functional", "procedure,_shortened": "(§2)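 Citrated human whole blood (500 µL) diluted with 500 µL saline, equilibrated 10 min at 37 °C, then pre-incubated 10 min with stirring with test compound added in DMSO (10 µL). Aggregation triggered by arachidonic acid (0.5 mM); impedance read over 6 min. Inhibition tested over 5-100 µM; fit by nonlinear regression.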"}, "[3]": {"molecular_target": "Cholinesterase (Homo sapiens) (UniProt P06276)", "sequence (P06276 whole entry)": "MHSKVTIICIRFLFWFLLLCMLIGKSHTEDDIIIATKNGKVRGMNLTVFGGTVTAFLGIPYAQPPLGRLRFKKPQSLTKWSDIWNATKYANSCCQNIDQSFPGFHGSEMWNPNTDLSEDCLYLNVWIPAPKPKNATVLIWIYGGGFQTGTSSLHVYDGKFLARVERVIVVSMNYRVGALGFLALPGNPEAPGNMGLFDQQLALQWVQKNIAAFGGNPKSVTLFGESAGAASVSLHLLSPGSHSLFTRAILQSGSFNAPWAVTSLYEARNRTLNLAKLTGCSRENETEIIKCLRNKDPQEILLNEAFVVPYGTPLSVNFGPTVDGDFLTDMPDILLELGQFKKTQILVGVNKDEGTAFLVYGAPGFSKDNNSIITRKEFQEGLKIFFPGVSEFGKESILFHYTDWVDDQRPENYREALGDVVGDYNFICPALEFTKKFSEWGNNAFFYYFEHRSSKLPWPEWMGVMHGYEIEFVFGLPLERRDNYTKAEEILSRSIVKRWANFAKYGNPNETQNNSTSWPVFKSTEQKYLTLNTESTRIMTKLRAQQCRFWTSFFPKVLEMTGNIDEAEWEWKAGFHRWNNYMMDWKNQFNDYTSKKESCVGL", "experiment": "Activity of BuChE in 10% human plasma", "type": "cell-free", "design": "Vmax(app): unit not given here", "procedure,_shortened": "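Citrated human venous blood was centrifuged, and the pooled plasma or serum was diluted with phosphate buffer pH 7.4. Whole blood was used undiluted. Ester substrate at 5 × 10^-5 M was added from acetonitrile and incubated at 37 °C. Timed aliquots were quenched in ZnSO4 in MeCN/H2O and analysed by HPLC at 230 nm. Apparent KM and Vmax were fitted to the integrated Michaelis-Menten equation. Triplicate.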"}, "Plasma [4]": {"test_system": "Plasma", "experiment": "Stability in 10% human plasma assessed as aspirin yield at pH 7.4", "type": "ADME, cell-free", "procedure,_shortened": "as §1"}, "Platelet [5]": {"test_system": "Platelet", "experiment": "Inhibition of arachidonic acid-induced platelet aggregation in whole blood", "type": "functional, tissue-based", "procedure,_shortened": "as §2"}, "[6]": {"experiment": "Stability in 30% human plasma assessed as half life of hydrolysis at pH 7.4", "type": "ADME, cell-free", "procedure,_shortened": "as §1"}, "Plasma [7]": {"test_system": "Plasma", "experiment": "(§3) Stability in 50% human plasma assessed as half life of hydrolysis at pH 7.4", "type": "ADME, cell-free", "conditions": "plasma", "procedure,_shortened": "(§4)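 Ester at 5 × 10^-5 M, added from acetonitrile, was incubated at 37 °C in pooled citrated human plasma diluted to 50% with phosphate buffer pH 7.4. Aliquots were deproteinised with ZnSO4 in MeCN/H2O and the remaining ester was quantified by HPLC at 230 nm. The rate constant came from an exponential decay fit. Triplicate.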"}, "Plasma [8]": {"test_system": "Plasma", "experiment": "Stability in 30% human plasma assessed as aspirin yield at pH 7.4", "type": "ADME, cell-free", "procedure,_shortened": "as §1"}, "[9]": {"experiment": "Stability in 10% rat plasma assessed as half life of hydrolysis at pH 7.4", "type": "ADME, cell-free"}, "[10]": {"experiment": "Stability in 30% human plasma assessed as half life of hydrolysis at pH 7.4 in presence of 10 uM BuChE inhibitor iso-OMPA", "type": "ADME, cell-free", "conditions": "pH 7.4, with iso-OMPA (BuChE inhibitor)", "procedure,_shortened": "(§5)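 Pooled citrated human plasma was diluted to 30% with phosphate buffer pH 7.4. Inhibitor was preincubated for 5 min before adding ester (5 × 10^-5 M) at 37 °C. Lines 15-16 used plasma from a donor with dibucaine-resistant BuChE. Timed aliquots were quenched with ZnSO4 in MeCN/H2O, and parent and aspirin were measured by HPLC at 230 nm. kobs came from exponential decay. Three determinations, mean ± SD.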"}, "Plasma [11]": {"test_system": "Plasma", "experiment": "Stability in 50% human plasma assessed as aspirin yield at pH 7.4", "type": "ADME, cell-free", "procedure,_shortened": "as §1"}, "[12]": {"experiment": "Stability in 50% human serum assessed as half life of hydrolysis at pH 7.4", "type": "ADME, cell-free", "procedure,_shortened": "as §1"}, "Plasma [13]": {"test_system": "Plasma", "experiment": "Stability in 30% human plasma assessed as aspirin yield at pH 7.4 in presence of 10 uM carboxylesterase inhibitor BNPP", "type": "ADME, cell-free", "procedure,_shortened": "(§6)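 Diluted human plasma (30%, pH 7.4, 37 °C) pre-incubated 5 min with inhibitor (EDTA 2 mM or BNPP 10 µM) before ester addition at 5 × 10^-5 M from acetonitrile. ZnSO4/MeCN quench, then HPLC of ester and aspirin. First-order fit; three determinations.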"}, "[14]": {"experiment": "Stability in 30% human plasma assessed as half life of hydrolysis at pH 7.4 in presence of 100 uM AChE inhibitor BW284c51", "type": "ADME, cell-free", "conditions": "pH 7.4, with BW284c51 (AChE inhibitor)", "procedure,_shortened": "as §5"}, "Serum": {"test_system": "Serum", "experiment": "Stability in 50% human serum assessed as aspirin yield at pH 7.4", "type": "ADME, cell-free", "procedure,_shortened": "as §1"}, "[15]": {"experiment": "Stability in 30% human plasma assessed as half life of hydrolysis at pH 7.4 in presence of 20 uM BuChE subtype inhibitor dibucaine", "type": "ADME, cell-free", "conditions": "pH 7.4, with dibucaine (BuChE subtype inhibitor)", "procedure,_shortened": "as §5"}, "[16]": {"experiment": "Stability in 30% human plasma assessed as half life of hydrolysis at pH 7.4 in presence of 0.1 uM AChE inhibitor BW284c51", "type": "ADME, cell-free", "conditions": "pH 7.4, with BW284c51 (AChE inhibitor)", "procedure,_shortened": "as §5"}, "[17]": {"experiment": "Stability in 30% human plasma assessed as half life of hydrolysis at pH 7.4 in presence of 2 mM arylesterase inhibitor EDTA", "type": "ADME, cell-free", "conditions": "pH 7.4, with EDTA (arylesterase inhibitor)", "procedure,_shortened": "as §5"}, "[18]": {"molecular_target": "Butyrylcholinesterase (Rattus norvegicus) (UniProt Q9JKC1)", "sequence (Q9JKC1 as listed by the source)": "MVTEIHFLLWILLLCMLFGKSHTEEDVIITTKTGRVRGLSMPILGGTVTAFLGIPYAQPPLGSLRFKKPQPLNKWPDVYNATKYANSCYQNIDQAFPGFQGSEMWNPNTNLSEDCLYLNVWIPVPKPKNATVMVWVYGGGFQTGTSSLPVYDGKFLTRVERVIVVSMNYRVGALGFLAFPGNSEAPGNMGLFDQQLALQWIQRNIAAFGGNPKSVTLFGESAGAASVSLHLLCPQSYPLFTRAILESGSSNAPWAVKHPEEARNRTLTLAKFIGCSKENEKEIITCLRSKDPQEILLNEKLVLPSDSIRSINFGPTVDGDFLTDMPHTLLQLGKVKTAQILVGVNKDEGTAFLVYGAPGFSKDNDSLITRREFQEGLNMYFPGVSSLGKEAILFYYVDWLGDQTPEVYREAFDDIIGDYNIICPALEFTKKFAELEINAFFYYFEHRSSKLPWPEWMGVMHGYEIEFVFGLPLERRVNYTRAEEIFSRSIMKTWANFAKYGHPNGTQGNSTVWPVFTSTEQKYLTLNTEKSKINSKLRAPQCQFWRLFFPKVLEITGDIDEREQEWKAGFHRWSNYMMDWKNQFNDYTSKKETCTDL", "experiment": "Activity of BuChE in 10% rat plasma"}, "[19]": {"experiment": "Stability in 30% human plasma assessed as half life of hydrolysis at pH 7.4 in presence of 20 uM dubucaine-insensitive BuChE subtype inhibitor dibucaine", "type": "ADME, cell-free", "conditions": "pH 7.4, with dibucaine", "procedure,_shortened": "as §5"}, "Plasma [20]": {"test_system": "Plasma", "experiment": "Stability in 30% human plasma assessed as aspirin yield at pH 7.4 in presence of 100 uM AChE inhibitor BW284c51", "type": "ADME, cell-free", "procedure,_shortened": "as §5"}, "[21]": {"experiment": "Stability in whole blood assessed as aspirin yield at pH 7.4", "type": "ADME, tissue-based", "procedure,_shortened": "as §1"}, "Plasma [22]": {"test_system": "Plasma", "experiment": "Stability in 30% plasma from patient with dubucaine-insensitive BuChE assessed as aspirin yield at pH 7.4 in presence of 20 uM BuChE inhibitor dibucaine", "type": "ADME, cell-free", "conditions": "human", "procedure,_shortened": "as §5"}, "[23]": {"experiment": "Stability in whole blood assessed as half life of hydrolysis at pH 7.4", "type": "ADME, tissue-based", "procedure,_shortened": "as §1"}, "[24]": {"experiment": "Stability in 30% human plasma assessed as half life of hydrolysis at pH 7.4 in presence of 20 uM cholinesterase inhibitor eserine", "type": "ADME, cell-free", "conditions": "pH 7.4, with eserine (cholinesterase inhibitor)", "procedure,_shortened": "as §5"}, "[25]": {"experiment": "as §3", "type": "ADME, cell-free", "conditions": "50% human plasma", "procedure,_shortened": "as §4"}, "[26]": {"experiment": "Stability in 30% human plasma assessed as half life of hydrolysis at pH 7.4 in presence of 10 uM carboxylesterase inhibitor BNPP", "type": "ADME, cell-free", "conditions": "pH 7.4, with BNPP (carboxylesterase inhibitor)", "procedure,_shortened": "as §5"}, "Plasma [27]": {"test_system": "Plasma", "experiment": "Stability in 30% human plasma assessed as aspirin yield at pH 7.4 in presence of 20 uM BuChE subtype inhibitor dibucaine", "type": "ADME, cell-free", "procedure,_shortened": "as §5"}, "Plasma [28]": {"test_system": "Plasma", "experiment": "Stability in 30% human plasma assessed as aspirin yield at pH 7.4 in presence of 2 mM arylesterase inhibitor EDTA", "type": "ADME, cell-free", "procedure,_shortened": "as §6"}}}
{"smiles": "CC(=O)Oc1ccccc1C(=O)O[C@H]1CO[C@H]2[C@@H]1OC[C@H]2O", "values": [{"measurement": "half-life", "setting": "[1]", "result": 3.25, "unit": "min"}, {"measurement": "inhibition at 100 µM", "setting": "Platelet [2]", "result": "< 30", "unit": "%"}, {"measurement": "Vmax(app)", "setting": "[3]", "result": 0.22}, {"measurement": "Activity", "setting": "Plasma [4]", "result": 3, "unit": "%"}]}
{"smiles": "CC(=O)Oc1ccccc1C(=O)O[C@H]1CO[C@H]2[C@@H]1OC[C@H]2OC(=O)c1ccccc1OC(C)=O", "values": [{"measurement": "half-life", "setting": "[1]", "result": 3.35, "unit": "min"}, {"measurement": "Vmax(app)", "setting": "[3]", "result": 0.3}, {"measurement": "IC50", "setting": "Platelet [5]", "result": 34.1, "unit": "µM"}, {"measurement": "half-life", "setting": "[6]", "result": 1.17, "unit": "min"}, {"measurement": "t1/2", "setting": "Plasma [7]", "result": 0.57, "unit": "min"}, {"measurement": "Activity", "setting": "Plasma [4]", "result": 51, "unit": "%"}, {"measurement": "Activity", "setting": "Plasma [8]", "result": 61, "unit": "%"}]}
{"smiles": "CC(=O)Oc1ccccc1C(=O)O[C@@H]1CO[C@H]2[C@@H]1OC[C@@H]2O", "values": [{"measurement": "half-life", "setting": "[1]", "result": 4.73, "unit": "min"}, {"measurement": "Vmax(app)", "setting": "[3]", "result": 0.25}]}
{"smiles": "CC(=O)Oc1ccccc1C(=O)O", "note": "[ASPIRIN]", "values": [{"measurement": "T1/2", "setting": "[3]", "result": 120, "unit": "min"}, {"measurement": "IC50", "setting": "Platelet [5]", "result": 25.5, "unit": "µM"}]}
{"smiles": "CC(=O)Oc1ccccc1C(=O)Oc1ccccc1", "values": [{"measurement": "T1/2", "setting": "[3]", "result": 1.3, "unit": "min"}]}
{"smiles": "CC(=O)Oc1ccccc1C(=O)O[C@@H]1CO[C@H]2[C@@H]1OC[C@@H]2OC(=O)c1ccccc1O", "values": [{"measurement": "half-life", "setting": "[1]", "result": 4.21, "unit": "min"}, {"measurement": "Vmax(app)", "setting": "[3]", "result": 0.23}]}
{"smiles": "CC(=O)Oc1ccccc1C(=O)O[C@H]1CO[C@H]2[C@@H]1OC[C@H]2OC(=O)c1ccccc1O", "values": [{"measurement": "half-life", "setting": "[9]", "result": 0.47, "unit": "min"}, {"measurement": "half-life", "setting": "[10]", "result": 7.04, "unit": "min"}, {"measurement": "Activity", "setting": "Plasma [11]", "result": 81, "unit": "%"}, {"measurement": "half-life", "setting": "[12]", "result": 0.56, "unit": "min"}, {"measurement": "Activity", "setting": "Plasma [13]", "result": 84, "unit": "%"}, {"measurement": "half-life", "setting": "[1]", "result": 4.9, "unit": "min"}, {"measurement": "half-life", "setting": "[14]", "result": 3.9, "unit": "min"}, {"measurement": "Activity", "setting": "Serum", "result": 73, "unit": "%"}, {"measurement": "half-life", "setting": "[15]", "result": 4.6, "unit": "min"}, {"measurement": "half-life", "setting": "[16]", "result": 1.1, "unit": "min"}, {"measurement": "half-life", "setting": "[17]", "result": 1.41, "unit": "min"}, {"measurement": "Vmax(app)", "setting": "[18]", "result": 1.75, "unit": "M/min"}, {"measurement": "half-life", "setting": "[19]", "result": 2, "unit": "min"}, {"measurement": "Vmax(app)", "setting": "[3]", "result": 0.17}, {"measurement": "Activity", "setting": "Plasma [20]", "result": 30, "unit": "%"}, {"measurement": "IC50", "setting": "Platelet [5]", "result": 17.3, "unit": "µM"}, {"measurement": "Activity", "setting": "[21]", "result": 72, "unit": "%"}, {"measurement": "Activity", "setting": "Plasma [22]", "result": 69, "unit": "%"}, {"measurement": "half-life", "setting": "[23]", "result": 0.96, "unit": "min"}, {"measurement": "half-life", "setting": "[24]", "result": 5.8, "unit": "min"}, {"measurement": "half-life", "setting": "[25]", "result": 0.49, "unit": "min"}, {"measurement": "half-life", "setting": "[26]", "result": 0.95, "unit": "min"}, {"measurement": "Activity", "setting": "Plasma [27]", "result": 6, "unit": "%"}, {"measurement": "Activity", "setting": "Plasma [4]", "result": 74, "unit": "%"}, {"measurement": "Activity", "setting": "Plasma [28]", "result": 85, "unit": "%"}]}
